High-throughput results (PubChem BioAssay)
TAAR1 agonist: human TAAR1 agonists, primary screen, Fluo-8 calcium fluorescence, CHO RD-HGA16 cells; activation, % at 3 µM; AID 624467, 2012; Trace amine-associated receptor 1 (Homo sapiens), Q96RJ0; 360,000 tested, 0.99% active; vehicle wells 0%, saturating PEA agonist 100%;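 active = activation above the mean activation of all test compounds in the run plus 3 SD, cut at about 38% in these data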
Target sequence (Q96RJ0 whole entry, looked up): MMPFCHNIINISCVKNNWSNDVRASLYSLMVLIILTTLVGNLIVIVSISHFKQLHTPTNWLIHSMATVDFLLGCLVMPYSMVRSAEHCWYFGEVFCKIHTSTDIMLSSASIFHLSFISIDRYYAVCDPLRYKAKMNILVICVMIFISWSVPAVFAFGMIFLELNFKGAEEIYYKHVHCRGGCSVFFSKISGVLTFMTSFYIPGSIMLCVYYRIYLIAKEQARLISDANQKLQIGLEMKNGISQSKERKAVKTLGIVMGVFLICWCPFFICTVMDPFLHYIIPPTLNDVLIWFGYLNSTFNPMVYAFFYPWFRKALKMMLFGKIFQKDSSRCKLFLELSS
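Test system: RD-HGA16 (CHO) cells co-expressing Gα16 and hTAAR1; dosing: one-point dosing at 3 µM (nominal); timing: 17-24 h seeding, 75 min 37 °C dye, 30 min RT; signal: kinetic Fluo-8 calcium fluorescence; read-out basis: % activation relative to PEA EC100 response; controls: DMSO and PEA EC100; replicates: n 1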
GPR7 antag: GPR7 receptor antagonists, primary screen, cell-based, fluorescence, single concentration; 290,000 tested, 1.1% active; Neuropeptides B/W receptor type 1 (Homo sapiens), P48145; inhibition, % at 4.4 µM; GPR7-expressing cells, fluorescence antagonist assay; in the data active = inhibition above about 16%, passing the limit was not always enough;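 note: cells stimulated with the agonist NPW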
Target sequence (P48145 whole entry, looked up): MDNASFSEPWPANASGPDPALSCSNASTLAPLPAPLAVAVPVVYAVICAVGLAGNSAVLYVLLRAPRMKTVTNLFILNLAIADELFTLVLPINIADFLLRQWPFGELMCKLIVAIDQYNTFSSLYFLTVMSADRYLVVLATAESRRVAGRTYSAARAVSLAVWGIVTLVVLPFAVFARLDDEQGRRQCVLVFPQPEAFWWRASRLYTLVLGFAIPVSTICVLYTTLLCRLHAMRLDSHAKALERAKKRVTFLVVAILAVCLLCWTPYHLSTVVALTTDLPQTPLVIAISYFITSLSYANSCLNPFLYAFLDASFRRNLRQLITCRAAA
OX1R antag-1: OX1R (HCRTR1) antagonists, primary screen, fluorescence, CHO/OX1R cells, Fluo-8 calcium, orexin A. inhibition, % at 5 µM. Fluo-8 calcium fluorescence. Orexin/Hypocretin receptor type 1 (Homo sapiens), O43613. 330,000 tested, 0.43% active;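 active = inhibition above its plate's threshold, mean inhibition of all tested compounds on the plate plus 3 SD, cut at about 37% in these data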
CHO parental Ca: ATP-evoked calcium signal inhibitors, parental CHO, primary screen, counter-screen for OX1R antagonist project, cell-based, fluorescence, Fluo-8 calcium dye; parental CHO-K1, ATP-induced calcium, Fluo-8 fluorescence; inhibition, % at 5.6 µM; 330,000 tested, 0.63% active; AID 463079, 2010;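 active = inhibition above that plate's mean sample inhibition plus 3 SD, cut at about 26% in these data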
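Test system: untransfected parental CHO cell line. Compound: one dose, 5.6 µM nominal. Detection: intracellular calcium via Fluo-8 no-wash fluorescent dye. Measure: % inhibition. Benchmarks: ATP-challenged DMSO wells low, unchallenged DMSO wells high.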
TAAR1 antagonist: human TAAR1 antagonists, primary screen, Fluo-8 calcium fluorescence, CHO RD-HGA16 cells; antagonist; inhibition, % at 3 µM; 360,000 tested, 1.5% active; AID 624466, 2012;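 active = inhibition above a per-plate cutoff, the mean inhibition of test compounds on that plate plus 3 SD, cut at about 49% in these data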
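Test system: CHO RD-HGA16 cells bearing hTAAR1 | Reagent: β-PEA, EC80 | Compound dosing: 3 µM, single point | Schedule: Dye loading 75 min at 37 °C, then 30 min room temperature | Signal: Calcium fluorescence with Fluo-8 | Evaluation: Percent inhibition of PEA-evoked calcium signal, max/basal emission ratio | Control set: DMSO-only wells and EC80 β-PEA-stimulated wells | Repeats: Singlicate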
OX1R antag-2: antagonists of human orexin 1 receptor (OX1R); Orexin/Hypocretin receptor type 1 (Homo sapiens), O43613; OX1R-expressing cells, FRET antagonist read-out; inhibition, % at 6.6 µM; 330,000 tested, 1.8% active; AID 485270, 2010; in the data active = inhibition mostly above about 38%, no sharp cut-off; inactive = mostly below about 40%
GPR7 antag conf: GPR7 receptor antagonists, confirmation, cell-based, fluorescence, single concentration; shares compounds with GPR7 antag; GPR7-expressing cells, calcium fluorescence antagonist mode; inhibition, % at 4.4 µM; 2,400 tested, 52% active; AID 1952, 2009; in the data active = inhibition above about 24%;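 note: stimulated with the GPR7 agonist NPW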
MCHR1 antag: MCHR1 antagonists in cells, counter-screen for GPR7 antagonist project, cell-based, fluorescence, human. shares compounds with GPR7 antag. MCHR1-expressing cells, fluorescence antagonist assay. inhibition, % at 4.4 µM. 2,400 tested, 62% active. AID 2148, 2009; in the data active = inhibition above about 22%
A number is an active result; . = inactive; / = not tested or not shown. Only some compounds are listed: those with a hit (about 4.6% of all), similar ones and a draw of the others.

SMILES	TAAR1 agonist	GPR7 antag	OX1R antag-1	CHO parental Ca	TAAR1 antagonist	OX1R antag-2	GPR7 antag conf	MCHR1 antag
CC1(C)CC(=O)C(C=NCCCO)=C(O)C1	.	27	.	.	.	.	.	.
COC(=O)CN1C(c2ccccc2)=Nc2ccc(Cl)cc2C1c1ccccc1 (stereo not drawn)	.	27.9	.	.	.	.	.	22.8
O=C(CCCc1cccs1)N1CCN(S(=O)(=O)c2ccccc2Br)CC1	.	29	.	.	.	.	.	25
Clc1ccc(CSCCc2ccncc2)cc1	.	22.6	.	.	.	.	.	25.5
CCCC(=O)Nc1ccc2c(c1)nc(CCN1CCCCC1)n2C	.	.	.	.	.	.	/	/
O=C(c1ccccc1)N(NC(=O)C(O)(c1ccccc1)c1ccccc1)c1cccc(F)c1	.	37	.	.	.	.	.	64
Cc1cc(C)c(S(=O)(=O)NCC2CCC(C(=O)NCCCN3CCOCC3)CC2)c(C)c1 (stereo not drawn)	.	22	/	/	.	/	.	.
CN(C)CCCNc1nc2sc3c(c2c(=O)n1CCc1ccccc1)CCCCC3	.	29	.	.	.	.	51	65
Cc1ccc(C2N(c3ccccc3)C(=S)N3CCCN23)cc1 (stereo not drawn)	.	24.4	.	.	.	.	.	.
O=C(CSc1nnc(Cc2ccccc2)n1Cc1ccco1)NC1CCCC1	.	33.1	.	.	.	.	26.2	.
CCOC(=O)c1ccc(NC(=O)C2C3C=CC(C3)C2C(=O)O)cc1 (stereo not drawn)	.	.	.	.	.	.	/	/
COc1ccc(S(=O)(=O)NCC2CCC(C(=O)NCC(OC)OC)CC2)cc1 (stereo not drawn)	.	.	.	.	.	.	/	/
COc1ccc(N=Cc2c(C)[nH][nH]c2=O)cc1	.	.	.	.	.	.	/	/
CC1(C)CC(=O)C(C=NCC(N)=O)=C(O)C1	.	.	.	.	.	.	/	/
CN(C(=O)COC(=O)c1cccc(S(=O)(=O)N2CCCCCC2)c1)c1ccccc1	.	/	/	/	.	/	/	/
CCOC(=O)C1(CC2CC2)CCN(C(=O)c2cccnc2C)CC1	.	.	.	.	.	.	/	/
O=C(COc1ccc([N+](=O)[O-])cc1)Nc1ccccc1N1CCCC1	.	.	.	.	.	.	/	/
CCOC(=O)C1=CCN(S(=O)(=O)c2cccc(Cl)c2)C1c1ccc(Cl)c(Cl)c1 (stereo not drawn)	.	/	/	/	.	/	/	/
COCCn1c(=S)[nH]c2cc(C(=O)N3CCN(c4ccc(F)cc4)CC3)ccc2c1=O	.	.	.	.	.	.	/	/
CC(C)c1ccc(/C=C/C(=O)Nc2nc3ccc([N+](=O)[O-])cc3s2)cc1	.	.	.	.	.	.	/	/
Cc1nc(NC(=O)c2ccccc2)sc1-c1csc(NCc2ccccc2)n1	.	.	.	.	.	.	/	/
Cc1cccc(OCCc2nnc(N)s2)c1C	.	.	.	.	.	.	/	/
CCc1ccc(N2CC(C(=O)Nc3ccc4c(c3)OCO4)CC2=O)cc1 (stereo not drawn)	.	/	.	.	.	.	/	/
CC1CCCC(C)N1C(=O)c1cc(-c2ccc3c(c2)OCO3)on1 (stereo not drawn)	.	.	.	.	.	.	/	/
CO/N=C/Cc1c([N+](=O)[O-])c(C)nn1C	.	28	.	.	.	.	.	.
SMILES	TAAR1 agonist	GPR7 antag	OX1R antag-1	CHO parental Ca	TAAR1 antagonist	OX1R antag-2	GPR7 antag conf	MCHR1 antag
Cc1ccc(S(=O)(=O)NCCCNc2ccc([N+](=O)[O-])cc2)cc1	.	41.2	.	.	.	.	45.3	70.7
O=C(COC(=O)CCc1c[nH]c2ccccc12)Nc1ccc([N+](=O)[O-])cc1	.	26.1	.	.	.	.	48.8	40.8
O=C(CSCc1ccccc1)Nc1ccc2c(c1)C(=O)NC2=O	.	24	.	.	.	.	35	34
CCOc1cc(C(=O)Nc2ccc(NC(C)=O)cc2)ccc1OCC(=O)N1CCCCC1	.	.	.	.	.	.	/	/
O=C(NCc1ccccc1)c1c(Cl)nc(Cl)c(Cl)c1Cl	.	76	.	.	.	.	87	45
Cc1nn(C)c(C)c1Nc1ccc(N2C(=O)C3C4C=CC(C4)C3C2=O)cc1[N+](=O)[O-] (stereo not drawn)	.	26	.	.	.	.	.	.
COC(=O)c1c(NC(=O)CN2CCCC(C)C2)c2c(C)cccc2n1C (stereo not drawn)	.	25.9	.	.	.	.	.	27.1
COc1ccc(CNC(=O)c2cc3c(=O)n4cccc(C)c4nc3n(CC3CCCO3)c2=N)cc1 (stereo not drawn)	.	.	.	.	.	.	/	/
CCOc1ccc(C(=O)/C=C/c2ccc(SC)cc2)cc1	.	36.8	.	.	.	.	41.4	44.9
O=C(NCCc1ccc2c(c1)OCO2)C1CCN(S(=O)(=O)c2ccc(Cl)cc2)CC1	.	.	.	.	.	.	/	/
COc1ccc(S(=O)(=O)N2CCC(C(=O)NCCc3ccc4c(c3)OCO4)CC2)cc1	.	28	.	.	.	.	.	.
O=S(=O)(c1ccc(F)cc1)N1CCN(c2nc(-c3cccnc3)nc3ccccc23)CC1	.	/	.	.	.	.	/	/
CCC(C)n1c(SCc2ccc([N+](=O)[O-])cc2)nc2ccsc2c1=O (stereo not drawn)	.	25	.	.	.	.	.	44
CCOC(=O)CNC(=S)N(CCCN1CCCCC1)Cc1cccs1	.	35.2	.	.	.	.	.	.
CCOC(=O)N1CCN(C(=O)c2c(N)no[n+]2[O-])CC1	/	.	.	.	/	.	/	/
O=C(CCNS(=O)(=O)c1ccc(Br)s1)Nc1ccc(Cl)cc1	.	32.0	.	.	.	.	31.9	29.5
COc1cccc(-c2c(C(=O)N/N=C(\C)c3ccncc3)nnn2-c2nonc2N)c1	.	.	.	.	.	.	/	/
Cc1ccc(CNS(=O)(=O)c2ccc(C)s2)cc1	.	28	.	.	.	.	.	.
O=C(NCc1ccncc1)Nc1ccc(F)cc1	.	31.2	.	.	.	.	.	.
CC(=O)NC1C(=O)N(CCc2ccccc2)c2ccc(Br)cc21 (stereo not drawn)	.	.	/	/	.	/	/	/
CS(=O)(=O)N(Cc1ccc(Cl)cc1)c1ccc(C(=O)N2CCN(c3ccccc3)CC2)cc1	.	21	.	34	.	.	38	46
